Experimental data taken from ChEMBL document CHEMBL1129059, “Antitumor properties of some 2-[(dimethylamino)methyl]phenylgold(III) complexes” (J Med Chem, 1996).

Tests used:
Type in all cases: functional, organism-based
[1] = system: Mus musculus; test: Compound was evaluated for antitumor activity (T/C) in HT1376 carcinoma Xenograft, at a dosage 25 mg/kg on day 28; set-up: dose 25 mg/kg
Outline: (§1)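 Nude mice carrying subcutaneous flank HT1376 fragments; treatment began once tumors were established and palpable, randomized into groups of 6 treated and 10 control mice. Dosing was ip as a suspension in 0.5% carboxymethylcellulose in 0.9% saline on days 0, 7, 14 and 21, at the MTD and two 2-fold dilutions. Tumors were measured on days 0-28. RTV = 100(mean volume at assessment)/(mean start volume); T/C = treated RTV/control RTV.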

[2] = system: Mus musculus; test: Compound was evaluated for antitumor activity (T/C) in HT1376 carcinoma Xenograft, at a dosage 25 mg/kg on day 7; set-up: dose 25 mg/kg; outline: as §1
[3] = system: Mus musculus; test: Compound was evaluated for antitumor activity (T/C) in HT1376 carcinoma Xenograft, at a dosage 6.25 mg/kg on day 14; set-up: dose 6.25 mg/kg; outline: as §1
[4] = system: Mus musculus; test: Compound was evaluated for antitumor activity (T/C) in HT1376 carcinoma Xenograft, at a dosage 6.25 mg/kg on day 28; set-up: dose 6.25 mg/kg; outline: as §1
[5] = system: Mus musculus; test: Compound was evaluated for antitumor activity (T/C) in PNX/109/TC carcinoma Xenograft, at a dosage 20 mg/kg on day 14; set-up: dose 20 mg/kg
Outline: (§2)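 PNX/109/TC (CH1) ovarian tumor fragments implanted subcutaneously in the flanks of nude mice. Once tumors were palpable, mice were randomized into 6 per treated group and 10 controls. Dosing was ip in arachis oil on days 0, 7, 14 and 21, at the MTD and two 2-fold dilutions, with tumor dimensions taken on days 0, 7, 14, 21 and 28. T/C is treated RTV over control RTV, with RTV relative to start volume.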

[6] = system: Mus musculus; test: Compound was evaluated for antitumor activity (T/C) in PNX/109/TC carcinoma Xenograft, at a dosage 20 mg/kg on day 7; set-up: dose 20 mg/kg; outline: as §2
[7] = system: Mus musculus; test: Compound was evaluated for antitumor activity (T/C) in PNX/109/TC carcinoma Xenograft, at a dosage 5 mg/kg on day 14; set-up: dose 5 mg/kg; outline: as §2
[8] = system: Mus musculus; test: Compound was evaluated for antitumor activity (T/C) in PNX/109/TC carcinoma Xenograft, at a dosage 5 mg/kg on day 21; set-up: dose 5 mg/kg; outline: as §2
[9] = system: Mus musculus; test: Compound was evaluated for antitumor activity (T/C) in PNX/109/TC carcinoma Xenograft, at a dosage 5 mg/kg on day 7; set-up: dose 5 mg/kg; outline: as §2
[10] = system: Mus musculus; test: Compound was evaluated for antitumor activity (RTV) in HT1376 carcinoma Xenograft, at a dosage 12.5 mg/kg on day 14; set-up: dose 12.5 mg/kg
Outline: (§3)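 HT1376 tumor fragments implanted subcutaneously in nude mice flanks; mice with established palpable tumors randomized into groups of 6 (controls 10). Compounds given intraperitoneally as suspensions in 0.5% carboxymethylcellulose in 0.9% saline, on days 0, 7, 14 and 21. Tumor dimensions on days 0, 7, 14, 21, 28. RTV = 100(mean tumor volume at assessment)/(mean start volume).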

[11] = system: Mus musculus; test: Compound was evaluated for antitumor activity (RTV) in HT1376 carcinoma Xenograft, at a dosage 12.5 mg/kg on day 21; set-up: dose 12.5 mg/kg; outline: as §3
[12] = system: Mus musculus; test: Compound was evaluated for antitumor activity (RTV) in PNX/109/TC carcinoma Xenograft, at a dosage 10 mg/kg on day 21; set-up: dose 10 mg/kg
Outline: (§4)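 PXN/109/TC (CH1) ovarian tumor fragments implanted subcutaneously in nude mice flanks; established palpable tumors, groups of 6 (controls 10). Dosed intraperitoneally as suspension in arachis oil on days 0, 7, 14, 21. Tumors measured days 0, 7, 14, 21, 28. RTV = 100(mean tumor volume at assessment)/(mean start volume).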

[13] = system: Mus musculus; test: Compound was evaluated for antitumor activity (RTV) in PNX/109/TC carcinoma Xenograft, at a dosage 10 mg/kg on day 28; set-up: dose 10 mg/kg; outline: as §4
[14] = system: Mus musculus; test: Compound was evaluated for antitumor activity (RTV) in PNX/109/TC carcinoma Xenograft, at a dosage 20 mg/kg on day 14; set-up: dose 20 mg/kg; outline: as §4
[15] = system: Mus musculus; test: Compound was evaluated for antitumor activity (RTV) in PNX/109/TC carcinoma Xenograft, at a dosage 20 mg/kg on day 7; set-up: dose 20 mg/kg; outline: as §4
[16] = system: Mus musculus; test: Compound was evaluated for antitumor activity (RTV) in PNX/109/TC carcinoma Xenograft, at a dosage 5 mg/kg on day 14; set-up: dose 5 mg/kg; outline: as §4

Acetato[2-(dimethylamino)methyl]phenyl-C,N]gold-(III)
T/C [1]: 0.6 | T/C [2]: 0.93 | T/C [3]: 1.43 | T/C [4]: 1.16 | T/C [5]: 0.57 | T/C [6]: 0.74 | T/C [7]: 0.8 | T/C [8]: 0.84 | T/C [9]: 0.69 | RTV [10]: 498 | RTV [11]: 682 | RTV [12]: 515 | RTV [13]: 833 | RTV [14]: 200 | RTV [15]: 173 | RTV [16]: 282
